Series [1] deals with Influenza B virus. Nature of the series: Antiviral activity against Influenza B virus B/Sichuan/531/2018(BV) infected in MDCK cells assessed as inhibition of virus-induced cytopathic effect after 40 hrs by Celltiter-Glo assay. It counts as functional, organism-based. Put shortly: (§1)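 MDCK cells were seeded in 96-well plates, left overnight, then infected with influenza virus at MOI 0.1 and treated with the compound. After 40 h, viability was read by CellTiter-Glo luminescence. 1% DMSO (final) served as the negative control and oseltamivir phosphate as the positive control. IC50 is the concentration that inhibits virus-induced CPE by 50%, taken from dose-response curves in replicate independent experiments.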
In general terms: Damage to the host cells serves as the signal in cytopathic effect assays.

In series [2] the test system is Influenza A virus. The series can be described thus: Antiviral activity against Influenza A virus A/Victoria/361/2011(H3N2) infected in MDCK cells assessed as inhibition of virus-induced cytopathic effect after 40 hrs by Celltiter-Glo assay. It counts as functional, organism-based. In outline:
as §1

The nature of series [3]: Cytotoxicity against dog MDCK cells assessed as cell viability at 100 uM measured after 40 hrs by Celltiter-Glo assay relative to control. It counts as cell-based, Canis lupus familiaris. The settings on record: read-out: Activity. In outline: (§2)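 Uninfected MDCK cells were grown overnight in 96-well plates with 1% FBS. They were then exposed to increasing compound concentrations, or to a single 100 μM screen, for 40 h, and viability was read by CellTiter-Glo. CC50 is the concentration causing 50% death of uninfected cells.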
For orientation: In ATP-based viability assays light output follows the ATP content of the culture.

Series [4] has as its target Hemagglutinin (Influenza A virus) (UniProt B4URE7). The series can be described thus: Inhibition of influenza A virus A/WSN/33 HA-mediated chicken erythrocytes hemagglutination pretreated with compound followed by erythrocytes addition measured after 30 mins. Put shortly:
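Compound was serially diluted 2-fold in saline and mixed with an equal volume of A/WSN/33 (H1N1) virus in V-bottom plates. Freshly prepared chicken red blood cells (1% v/v in saline) were then added. After 30 min at room temperature, erythrocyte aggregation was scored visually. Anti-HA antibody served as the positive control.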

Series [5] in a line: Selectivity index, ratio of CC50 for MDCK cells to IC50 for influenza A virus A/WSN/33. It counts as toxicity. The settings on record: dog, read-out: Ratio CC50/IC50. Put shortly:
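SI was calculated as CC50 (uninfected MDCK, 40 h CellTiter-Glo) divided by IC50 (50% inhibition of A/WSN/33 replication in MDCK, MOI 0.1, 40 h CellTiter-Glo).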

Series [6] relates to Influenza B virus. The series can be described thus: Antiviral activity against Influenza B virus B/Massachusetts/2/2012(BV) infected in MDCK cells assessed as inhibition of virus-induced cytopathic effect after 40 hrs by Celltiter-Glo assay. It counts as functional, organism-based. In outline:
as §1

Series [7] deals with Influenza A virus. Nature of the series: Antiviral activity against Influenza A virus A/WSN/33 infected in MDCK cells assessed as reduction in virus-induced cytopathic effect at 100 uM after 40 hrs by Celltiter-Glo assay relative to control. It counts as functional. The settings on record: A/WSN/33, MDCK. Put shortly: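 This was a single-concentration screen at 100 μM in MDCK cells infected with A/WSN/33 at MOI 0.1. CPE protection was read by CellTiter-Glo after 40 h of incubation. The inhibition rate was expressed relative to 1% DMSO (final) negative control, with oseltamivir phosphate as the positive control. Experiments were run in triplicate.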

In series [8] the test system is Influenza B virus. The series can be described thus: Potency index, ratio of OSV-p IC50 to compound IC50 for antiviral activity against Influenza B virus B/Yamagata/16/88(BY). The class given is functional.
In series [9] the test system is Influenza B virus. Nature of the series: Antiviral activity against Influenza B virus B/Yamagata/16/88(BY) infected in MDCK cells assessed as inhibition of virus-induced cytopathic effect after 40 hrs by Celltiter-Glo assay. It counts as functional, organism-based. Put shortly:
as §1

The nature of series [10]: Cytotoxicity against dog MDCK cells assessed as reduction in cell viability measured after 40 hrs by Celltiter-Glo assay. It counts as cell-based, Canis lupus familiaris. In outline:
as §2

The next series has as its system MDCK. The series can be described thus: Cytotoxicity against dog MDCK cells assessed as reduction in cell viability at 100 uM measured after 40 hrs by Celltiter-Glo assay. The class given is cell-based, Canis lupus familiaris. In outline: as §2
Series [11] has as its system Influenza A virus. The series can be described thus: Antiviral activity against Influenza A virus A/WSN/33 assessed as inhibition of virus-induced cytopathic effect after 40 hrs by Celltiter-Glo assay. It counts as functional, organism-based. The conditions noted are these: A/WSN/33, 40 h. In outline:
as §1

Activity calls are given as the source filed them. No cut-off for these calls is given here.

By IC50 is commonly meant the midpoint of a concentration-inhibition curve. In general, inhibition refers to the percentage by which the read-out fell short of the control. Broadly, the CC50 is the concentration giving 50% cytotoxicity.

Chain of Hemagglutinin (Influenza A virus) (B4URE7 as listed by the source): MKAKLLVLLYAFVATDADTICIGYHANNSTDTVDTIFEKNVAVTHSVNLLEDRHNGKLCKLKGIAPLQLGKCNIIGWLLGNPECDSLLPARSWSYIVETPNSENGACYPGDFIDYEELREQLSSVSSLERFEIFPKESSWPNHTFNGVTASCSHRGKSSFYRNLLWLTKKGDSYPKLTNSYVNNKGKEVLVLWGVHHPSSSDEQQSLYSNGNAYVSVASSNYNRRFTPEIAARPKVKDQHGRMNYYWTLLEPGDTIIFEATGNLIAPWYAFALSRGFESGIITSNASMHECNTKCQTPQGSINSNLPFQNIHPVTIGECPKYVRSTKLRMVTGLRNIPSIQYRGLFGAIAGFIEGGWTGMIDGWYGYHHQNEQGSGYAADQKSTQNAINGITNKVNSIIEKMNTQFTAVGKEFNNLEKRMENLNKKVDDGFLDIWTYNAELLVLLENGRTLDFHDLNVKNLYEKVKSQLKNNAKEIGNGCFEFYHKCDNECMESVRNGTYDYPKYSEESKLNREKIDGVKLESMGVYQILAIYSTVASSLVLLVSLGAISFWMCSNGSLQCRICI

As for `CC1(C)CC[C@]2(C(=O)NCc3cn([C@@H]4O[C@H](CO)[C@@H](O)[C@H](O)[C@H]4O)nn3)CC[C@]3(C)C(=CC[C@@H]4[C@@]5(C)CC[C@H](O)C(C)(C)[C@@H]5CC[C@]43C)[C@@H]2C1`, the IC50 in the series with Influenza B virus [1] turned out to be 26.1 µM; in the series with Influenza A virus [2], 10.4 µM; with Influenza B virus [6], 11.5 µM; in the series with Influenza B virus [9] it was 5.54 µM; in the series with Influenza A virus [11], 5.47 µM. In addition, the viability at 40 h, 100 µM in series [3] is > 75%. The inhibition result in series [4] was “Active”. In series [5], the selectivity ratio was > 18.3. In the series with Influenza A virus [7], the inhibition at 100 µM was > 75%. For the same compound, the “Ratio IC50” value with Influenza B virus [8] worked out at 4. Also, the CC50 at 40 h in [10] is > 100 µM. Moreover, the Activity result with MDCK is recorded as “Non-Toxic”.

The values above are taken from ChEMBL document CHEMBL4359890, “Design, synthesis of oleanolic acid-saccharide conjugates using click chemistry methodology and study of their anti-influenza activity” (Eur J Med Chem, 2019).
